aSyn UTR inh: MLPCN primary screen, SNCA 5' untranslated region; inhibition, % (tested at 7.5 µM); 300,000 compounds, 0.82% hits; alpha-synuclein 5'UTR reporter, inhibitor activity; AID 1813; in the data active = inhibition above about 60%; inconclusive = no clear call, values can overlap the other calls;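 note: H4 neuroglioblastoma cells stably carrying SNCA 5'UTR luciferase fusion; 0% = DMSO wells and 100% = positive control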
Mdm2 MdmX PPI: human Mdm2/MdmX binding inhibition; inhibition, % at 8 µM; SaOS-2 split-luciferase Mdm2/MdmX complementation, luminescence; 330,000 compounds, 3% hits; O15151+Q00987;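 active = inhibition of at least 50% at 8 µM in the primary screen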
Target sequence (O15151 whole entry, looked up): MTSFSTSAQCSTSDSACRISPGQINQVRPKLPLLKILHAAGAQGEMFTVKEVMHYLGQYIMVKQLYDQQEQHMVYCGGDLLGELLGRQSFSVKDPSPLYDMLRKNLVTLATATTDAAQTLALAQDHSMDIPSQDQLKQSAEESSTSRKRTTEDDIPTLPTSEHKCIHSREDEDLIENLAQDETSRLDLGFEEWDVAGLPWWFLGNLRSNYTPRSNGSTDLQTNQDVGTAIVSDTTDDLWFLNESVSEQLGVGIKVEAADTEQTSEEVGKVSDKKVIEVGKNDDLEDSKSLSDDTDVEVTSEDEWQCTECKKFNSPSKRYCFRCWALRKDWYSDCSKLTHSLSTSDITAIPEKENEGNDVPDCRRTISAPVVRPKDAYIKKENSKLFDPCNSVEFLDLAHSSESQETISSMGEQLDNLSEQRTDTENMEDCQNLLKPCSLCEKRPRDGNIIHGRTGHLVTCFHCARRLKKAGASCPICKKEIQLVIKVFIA
Target sequence (Q00987 whole entry, looked up): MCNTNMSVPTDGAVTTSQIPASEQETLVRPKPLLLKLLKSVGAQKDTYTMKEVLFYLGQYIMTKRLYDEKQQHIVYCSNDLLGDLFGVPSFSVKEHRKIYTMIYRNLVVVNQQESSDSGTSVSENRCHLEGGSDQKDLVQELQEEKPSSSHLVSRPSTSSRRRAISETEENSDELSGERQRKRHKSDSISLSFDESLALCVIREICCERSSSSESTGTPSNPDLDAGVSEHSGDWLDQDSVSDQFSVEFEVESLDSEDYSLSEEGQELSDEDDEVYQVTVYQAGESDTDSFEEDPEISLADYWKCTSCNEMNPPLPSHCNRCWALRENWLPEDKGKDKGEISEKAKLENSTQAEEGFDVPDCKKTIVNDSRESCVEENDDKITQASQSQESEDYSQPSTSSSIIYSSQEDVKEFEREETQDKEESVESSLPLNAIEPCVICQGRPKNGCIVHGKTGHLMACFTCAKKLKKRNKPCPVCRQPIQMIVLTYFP
CSC inhib: cancer stem cell inhibition; inhibition, % at 7.5 µM; 300,000 compounds, 1.1% hits; cancer stem cell-like cells viability, luminescence; in the data active = inhibition above about 75%; inconclusive = no clear call, values can overlap the other calls; tested in HMLE shEcad cells
SKKanGAS inh: inhibitors of SKKanGAS S. pyogenes growth in kanamycin (SK-promoter or general growth effect) | inhibition, % at 7.5 µM | BacTiter-Glo, 6 h | 300,000 compounds, 1.3% hits | AID 1662;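 active = mean replicate score, as percent of positive control median, at least 50; inconclusive = mean below 50 but one replicate at or above 50; inactive = mean and every replicate below 50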;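 note: strain carries kanamycin resistance gene driven by streptokinase promoter and grows in 40 µg/ml kanamycin; loss of luminescence reflects streptokinase promoter inhibition or plain growth inhibition; 0% = median of DMSO wells and 100% = positive control at its reference dose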
T cruzi repl: T. cruzi replication inhibition | T. cruzi beta-gal in NIH3T3, luminescence, 90 h | inhibition, % (no concentration beside the values) | 300,000 compounds, 1.4% hits;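 active = mean inhibition across valid replicates above about 55%, limit read from the data; inconclusive = mean below that limit but half or more replicates reach it; inactive = mean below it, under half of replicates reach it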;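 note: signal also drops with host cell toxicity which is not excluded here; 0% = plate median of DMSO wells and 100% = zero luminescence signal; higher percent means less beta-gal luminescence so fewer parasites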
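Assay system: NIH/3T3 host cells with β-galactosidase reporter T. cruzi; input: 5,000 host fibroblasts per well; compound: single 50 nL compound addition per well in DMSO; timing: ≥90 h infection period, 3 h prior cell attachment; measured by: GalScreen β-gal luminescence, detergent lysis, 60 min; evaluation: percent inhibition of parasite-derived β-gal signal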
* marks the source's active call; other numbers are inactive results; u = inconclusive; x = no result given. This is a sample that favours compounds with a hit; in the whole collection about 5.4% have one here.

SMILES	aSyn UTR inh	Mdm2 MdmX PPI	CSC inhib	SKKanGAS inh	T cruzi repl
Cc1ccc(-n2c(SCC(=O)N/N=C/c3ccccc3OCC(=O)O)nc3ccccc3c2=O)cc1	2.3	13.5	-17.8	-5.1	-5.7
O=C(Cn1cnc2cc([N+](=O)[O-])ccc2c1=O)Nc1cccc2ccccc12	16.1	8.0	7.6	-2.6	42.6
O=C(Cn1cnc2cc([N+](=O)[O-])ccc2c1=O)NCCc1ccc(Cl)cc1	8.7	-20.7	-7.4	4.9	64.1*
COc1ccc(-c2cc([C@H]3[C@H]4C=CC[C@@H](C)[C@@H]4C(=O)N3Cc3ccccc3)ccc2F)cc1	19.2	37.0	77.4*	30.9	36.1
CC(C)c1ccc2[nH]c(O)c(N=NC(=O)c3cccc(S(=O)(=O)Nc4ccccc4Cl)c3)c2c1	-19.6	18.6	10.0	20.9	41.2
CCOc1ccc(CCNC(=O)c2cc(-c3ccccc3)c(N3CCOCC3)s2)cc1	-10.6	20.3	-3.1	9.7	57.8*
COc1ccc2[nH]c3c(c2c1)CCC/C3=N\N	8.4	14.3	-3.6	4.4	0.8
CCC(=O)NNc1ccc(Br)cc1	3.0	1.3	80.3*	7.9	-10.0
COc1ccc(C(=O)C2CCCN(Cc3cccc4c3OCO4)C2)cc1OC (centres undefined)	23.8	11.6	68.7	9.0	62.0*
COc1cccc(N2CCc3c(C)nc4ccc(Cl)cc4c32)c1	16.1	x	38.7	-2.5	18.5
CN(Cc1ccc(C(C)(C)C)cc1)C(=O)C1CCN(C(=O)Nc2ccccc2)CC1	16.0	14.3	30.2	1.2	2.4
N#CC1=C(SCC(=O)c2ccc(Br)cc2)NC2=C(C(=O)CCC2)C1c1ccco1 (centres undefined)	x	40.8	91.3*	x	x
O=C(OCc1ccccc1)c1cccc(-c2nnn(Cc3ccccc3)n2)c1	-90.7	-27.1	29.0	54.6*	-0.7
Cc1ccc(CSc2nnc(SCC(=O)N/N=C/c3ccccc3OCC(=O)O)s2)cc1	61.7*	-1.8	13.8	1.8	-2.4
Cc1ccc(/C=C/C2=NN(Cc3ccc(Cl)c(Cl)c3)C(=O)CC2)cc1	14.9	21.6	-14.1	53.6*	0.2
CC(C)Cc1csc(NC(=O)C(C)C)c1C(=O)O	7.8	10.1	7.6	15.2	-3.2
COCCCNC(=S)NNC(=S)Nc1cccc(Cl)c1	-53.1	6.6	-11.4	52.0*	-5.7
OCC1(Cc2ccc(Cl)cc2)CCN(CCCc2ccccc2)CC1	8.1	31.8	-11.4	8.5	49.2
COc1ccc(CN(CC2CCC(C(=O)O)CC2)C(=S)Nc2ccc(C)c(Cl)c2)cc1 (centres undefined)	-20.5	-17.6	-2.7	-7.0	57.7*
CCC(Oc1ccccc1)C(=O)Nc1ccccc1N1CCCCC1 (centres undefined)	18.7	37.0	24.0	61.3*	27.1
CN(N)c1ccc2c(C(F)(F)F)cc(C(F)(F)F)nc2n1	-3.4	-12.8	5.4	-7.0	4.0
CCn1c(O)c(N=NC(=O)c2cccnc2)c2cc(Br)ccc21	-0.9	35.9	38.0	-4.2	-5.0
O=[N+]([O-])c1ccc(COc2ccc(-c3[nH]ncc3-c3ccccc3)c(O)c2)cc1	-13.4	26.6	118.4*	18.2	6.2
Cc1cccc(NC(=O)Cn2cnc(S(=O)(=O)N3CCCC3)c2)c1C	-5.3	-12.3	-16.6	9.3	-11.6
CC(C)(Sc1ccc(CCN(CCCCC2CCCCC2)C(=O)NC2CCCCC2)cc1)C(=O)O	x	21.4	98.7*	x	x
SMILES	aSyn UTR inh	Mdm2 MdmX PPI	CSC inhib	SKKanGAS inh	T cruzi repl
CCN(CC)CCCOc1ccc(Cl)c(Cl)c1	17.4	13.7	-13.3	1.0	51.6
CCn1c(=S)sc2c(=O)n(CC(=O)Nc3ccccc3)c(C)nc21	20.1	5.5	-12.9	0.7	12.0
CN1CCN(CCOc2cccc(Cl)c2)CC1	-3.5	19.7	3.6	-6.4	35.9
O=C(Nc1ccccc1)c1cn2ccccc2n1	50.8	9.0	19.5	-2.6	-1.0
COc1ccccc1/C=C/CN1CCCC(CCC(=O)NCc2ccccc2F)C1 (centres undefined)	-4.4	10.6	3.8	1.5	75.8*
O=C(NOCc1ccccc1)c1ccccc1	-91.8	-7.7	-0.1	-3.0	-19.0
CNC(C)C(=O)NC(C(=O)N1CCCC1C(=O)NC1CCCc2ccccc21)C(C)C (centres undefined)	x	-2.6	13.0	x	x
Cc1ccc(NCc2ccc(C)s2)cc1	-22.8	-7.4	-2.4	6.2	71.4*
CC1CCCN(CCOCCSc2ccccc2)C1 (centres undefined)	-4.1	7.8	48.4	0.2	59.9*
O=C(Nc1cccc(-c2ccc(F)cc2)c1)C1CCCN(C(=O)c2cscn2)C1 (centres undefined)	10.0	-3.3	-7.6	-1.2	6.5
COC(=O)c1c(NC(=O)Cc2cccs2)sc2c1CCCC2	2.8	-7.5	7.3	68.7*	x
Cc1[nH]c2ccccc2c1C(=O)COC(=O)c1ccc([N+](=O)[O-])s1	-7.3	37.6	-4.7	50.6*	74.2*
Cc1nc(NC(=O)c2ccc(F)cc2)sc1C(=O)Nc1ccc2c(c1)CCC2	-98.5	8.6	34.7	15.6	-13.8
COc1nnc(-c2ccc(N3CCCCC3)c(N)c2)c2ccccc12	-46.0	2.2	-0.5	8.2	32.3
Cc1c(C)n(CCCN(C)C)c2ncnc(NC3CCCCC3)c12	-35.6	17.8	30.9	0.4	55.6*
CC(C)C[C@H](NC(=O)OC(C)(C)C)C(=O)N/N=C/C1=Cc2ccccc2OC1C (some centres undefined)	6.6	-2.1	x	7.8	68.6*
Cc1cc(C)cc(NC(=S)NCCSc2ccc(Cl)cc2)c1	2.9	13.9	x	49.8*	50.5
Cc1ccc(-n2sc3ccccc3c2=O)cc1	-121.2	29.1	16.9	95.6*	74.0*
CC(C)N1CC(C(=O)Nc2cccc([N+](=O)[O-])c2)CC1=O (centres undefined)	6.1	15.4	-10.5	-2.1	-8.5
COc1cc(OC)cc(C(=O)Nc2ccc(S(=O)(=O)N3CCOCC3)cc2)c1	-14.8	25.2	-7.4	-0.8	6.2
Fc1ccc(-n2cc(-c3ccccc3)[n+]3c2SCC3)cc1	-9.7	0.5	-13.5	1.6	3.7
Oc1c(Cl)cc(Cl)c2c1NCCC2	12.8	16.0	x	68.6*	17.5
c1ccc(Cn2c3ccccc3c3nnc(SCCN4CCCCC4)nc32)cc1	-8.4	5.2	71.5	4.2	69.0*
COc1cccc(/C=N/NC(=O)NC23CC4CC(CC(C4)C2)C3)c1O	-16.0	37.6	28.7	97.2*	-5.7
COCCn1c(=N)c(C(=O)NCCc2ccccc2)cc2c(=O)n3cccc(C)c3nc21	8.4	8.6	7.3	0.2	26.2
O=C(CCN1CCOCC1)N/N=C/c1cc(Br)cc(Br)c1O	-2.8	25.7	3.5	56.5*	-4.8

Screening data from PubChem.
